Results from different studies.
Each line is one published result; the experiments were not run side by side.
OfChi-h: Chitinase (OfChi-h, Ostrinia furnacalis, UniProt Q4AE59)
F10: Coagulation factor X (F10, Homo sapiens, UniProt P00742)
WDR5: WD repeat-containing protein 5 (WDR5, Homo sapiens, UniProt P61964)
SLC22A12: Solute carrier family 22 member 12 (SLC22A12, Homo sapiens, UniProt Q96S37)

| SMILES | target | test | conditions | quantity | result |
| --- | --- | --- | --- | --- | --- |
| CCCCc1ccc(CNc2nc(N(C)C)nc(N(C)C)c2/N=N/c2ccc(Cl)cc2)cc1 | OfChi-h | enzyme activity, inhibitor, fluorescence |  | Ki | 0.0194 µM |
| CCNC(=O)N1CCN(c2nc(NC3CCN(C(=O)[C@@H](CCc4ccc(OC)cc4)NC(=O)[C@@H]4CCCCN4C(=O)C(=O)C(C)(C)CC)CC3)nc(N(Cc3cnn(C)c3)C3CC3)n2)CC1 | Bromodomain-containing protein 9 (BRD9, Homo sapiens, UniProt Q9H8M2) | binding, SPR |  | Kd | > 10 µM |
| O=C(NO)c1cncc(OS(=O)(=O)Oc2ccc(-n3ccnc3)cc2)c1 | Histone deacetylase 7 (HDAC7, Homo sapiens, UniProt Q8WUI4) | enzyme activity, inhibitor, fluorescence |  | IC50 | 5.07 µM |
| CC(=O)N[C@H]1Cc2ccc(cc2)OC/C=C/C[C@@H](C(=O)N[C@@H](CCCNC(=N)N)C(=O)c2nc3ccccc3s2)NC(=O)[C@H](CC(C)C)NC1=O | F10 | enzyme activity, inhibitor, absorbance | with preincubation | IC50 | 0.122 µM |
| C[C@@H]1CN(c2ccc(-c3cc(C(=O)NCCOCCOCCOCCOCCNC(=O)Cn4cc(-c5[nH]cc(C(=O)N[C@@H](CC(N)=O)c6ccc(F)c(Cl)c6)c5-c5ccc(Cl)cc5F)cn4)ccc3F)cc2NC(=O)c2c[nH]c(=O)cc2C(F)(F)F)C[C@H](C)N1C | WDR5 | binding, SPR |  | Kd | 0.0375 µM |
| C=CS(=O)(=O)c1ccc(Nc2nc(OCC3CCCCC3)c3nc[nH]c3n2)cc1 | Gasdermin-D (GSDMD, Homo sapiens, UniProt P57764) | binding, MST |  | Kd | 36.1 µM |
| CN(C)c1nc(NCc2cccc(C(F)(F)F)c2)c(/N=N/c2ccc(Cl)cc2)c(N(C)C)n1 | OfChi-h | enzyme activity, inhibitor, fluorescence |  | IC50 | 0.3 µM |
| Cn1c(=O)c2c(ncn2C)n(C)c1=O | SLC22A12 | transporter uptake, inhibitor, radiometric | oocytes | IC50 | > 5000 µM |
| CC(=O)N[C@H]1Cc2ccc(cc2)OC/C=C\CNC(=O)C[C@@H](C(=O)N[C@@H](CCCNC(=N)N)C(=O)c2nc3ccccc3s2)NC(=O)[C@H](CC(C)C)NC1=O | F10 | enzyme activity, inhibitor, absorbance | with preincubation | IC50 | 3.18 µM |
| C[C@@H]1CN(c2ccc(-c3cc(C(=O)NCCOCCOCCOCCOCCOCCOCCNC(=O)/C=C/c4[nH]cc(C(=O)N[C@@H](CC(N)=O)c5ccc(F)c(Cl)c5)c4-c4ccc(Cl)cc4F)ccc3F)cc2NC(=O)c2ccc(F)cc2C(F)(F)F)C[C@H](C)N1C | WDR5 | binding, SPR |  | Kd | 0.0808 µM |
| Nc1ncnc2c1ncn2[C@@H]1O[C@H](CO)[C@@H](O)[C@H]1O | SLC22A12 | transporter uptake, inhibitor, radiometric | oocytes | IC50 | > 10000 µM |
